From ChEMBL document CHEMBL1145212, “Fluorinated diaryl sulfides as serotonin transporter ligands: synthesis, structure-activity relationship study, and in vivo evaluation of fluorine-18-labeled compounds as PET imaging agents” (J Med Chem, 2005)

Tests used:
Rattus norvegicus [1] = organism: Rattus norvegicus; experiment: Specific binding of [18F]AFA in hypothalamus of rat pretreated with compound 7f; n=3; type: functional
Rattus norvegicus [2] = experiment: Biodistribution of [18F]AFP in rat blood at 30 min postinjection in vivo; type: ADME, organism-based; settings: 0.5 h
Rattus norvegicus [3] = experiment: Biodistribution of [18F]AFP in rat blood at 10 min postinjection in vivo; type: ADME, organism-based
Rattus norvegicus [4] = experiment: Biodistribution of [18F]AFP in rat striatum at 30 min postinjection in vivo; type: ADME, organism-based; settings: 0.5 h
Rattus norvegicus [5] = experiment: Biodistribution of [18F]-AFP in rat frontal cortex at 60 min postinjection in vivo; type: ADME, organism-based; settings: 1 h
Outline: (§1)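 Male Sprague-Dawley rats, three per time point, received the F-18 radioligand in saline (~20 µCi per rat at injection) by tail vein. Under CO2 anesthesia they were decapitated at 10, 30, 60, 90 or 120 min. Blood and dissected brain regions were weighed and gamma counted. Activity was decay-corrected, and injected dose was corrected for tail residual activity. Uptake was expressed as %ID/g versus injectate standards, mean ± SD.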

Rattus norvegicus [6] = experiment: Biodistribution of [18F]-AFP in rat cerebellum at 30 min postinjection in vivo; type: ADME, organism-based; settings: 0.5 h; outline: as §1
Rattus norvegicus [7] = experiment: Biodistribution of [18F]AFP in rat cerebellum at 60 min postinjection in vivo; type: ADME, organism-based; settings: 1 h
Rattus norvegicus [8] = experiment: Biodistribution of [18F]AFP in rat hypothalamus at 30 min postinjection in vivo; type: ADME, organism-based; settings: 0.5 h
Rattus norvegicus [9] = organism: Rattus norvegicus; experiment: Specific binding of [18F]AFA in hippocampus of rat pretreated with compound 7f; n=3; type: functional
Rattus norvegicus [10] = experiment: Biodistribution of [18F]-AFP in rat hippocampus at 10 min postinjection in vivo; type: ADME, organism-based; outline: as §1
Rattus norvegicus [11] = experiment: Biodistribution of [18F]AFP in rat striatum at 90 min postinjection in vivo; type: ADME, organism-based; settings: 1.5 h
Rattus norvegicus [12] = experiment: Biodistribution of [18F]AFP in rat hippocampus at 30 min postinjection in vivo; type: ADME, organism-based; settings: 0.5 h
Rattus norvegicus [13] = experiment: Biodistribution of [18F]AFP in rat cerebellum at 90 min postinjection in vivo; type: ADME, organism-based; settings: 1.5 h
Rattus norvegicus [14] = experiment: Biodistribution of [18F]-AFP in rat cerebellum at 10 min postinjection in vivo; type: ADME, organism-based; outline: as §1
Rattus norvegicus [15] = experiment: Biodistribution of [18F]AFP in rat blood at 90 min postinjection in vivo; type: ADME, organism-based; settings: 1.5 h
Rattus norvegicus [16] = experiment: Biodistribution of [18F]AFP in rat frontal cortex at 90 min postinjection in vivo; type: ADME, organism-based; settings: 1.5 h
Rattus norvegicus [17] = organism: Rattus norvegicus; experiment: Specific binding of [18F]AFA in thalamus of rat pretreated with compound 7f; n=3; type: functional
Rattus norvegicus [18] = experiment: Biodistribution of [18F]AFP in rat hippocampus at 120 min postinjection in vivo; type: ADME, organism-based; settings: 2 h
Rattus norvegicus [19] = experiment: Biodistribution of [18F]AFP in rat hypothalamus at 10 min postinjection in vivo; type: ADME, organism-based
Rattus norvegicus [20] = organism: Rattus norvegicus; experiment: Specific binding of [18F]-AFA in frontal cortex of rat pretreated with compound 7f; n=3; type: functional
Rattus norvegicus [21] = experiment: Biodistribution of [18F]AFP in rat thalamus at 10 min postinjection in vivo; type: ADME, organism-based
Rattus norvegicus [22] = experiment: Biodistribution of [18F]AFP in rat frontal cortex at 120 min postinjection in vivo; type: ADME, organism-based; settings: 2 h
Rattus norvegicus [23] = experiment: Biodistribution of [18F]-AFP in rat hippocampus at 60 min postinjection in vivo; type: ADME, organism-based; settings: 1 h; outline: as §1
Rattus norvegicus [24] = experiment: Biodistribution of [18F]AFP in rat thalamus at 90 min postinjection in vivo; type: ADME, organism-based; settings: 1.5 h
Rattus norvegicus [25] = experiment: Biodistribution of [18F]AFP in rat blood at 60 min postinjection in vivo; type: ADME, organism-based; settings: 1 h
Rattus norvegicus [26] = experiment: Biodistribution of [18F]AFP in rat hypothalamus at 120 min postinjection in vivo; type: ADME, organism-based; settings: 2 h
Rattus norvegicus [27] = experiment: Biodistribution of [18F]AFP in rat hippocampus at 90 min postinjection in vivo; type: ADME, organism-based; settings: 1.5 h
Rattus norvegicus [28] = experiment: Biodistribution of [18F]AFP in rat thalamus at 30 min postinjection in vivo; type: ADME, organism-based; settings: 0.5 h
Rattus norvegicus [29] = experiment: Biodistribution of [18F]AFP in rat striatum at 10 min postinjection in vivo; type: ADME, organism-based
Rattus norvegicus [30] = experiment: Biodistribution of [18F]AFP in rat hypothalamus at 90 min postinjection in vivo; type: ADME, organism-based; settings: 1.5 h
Rattus norvegicus [31] = experiment: Biodistribution of [18F]AFP in rat frontal cortex at 10 min postinjection in vivo; type: ADME, organism-based
Rattus norvegicus [32] = experiment: Biodistribution of [18F]AFP in rat thalamus at 120 min postinjection in vivo; type: ADME, organism-based; settings: 2 h
Rattus norvegicus [33] = experiment: Biodistribution of [18F]-AFP in rat frontal cortex at 30 min postinjection in vivo; type: ADME, organism-based; settings: 0.5 h; outline: as §1
Rattus norvegicus [34] = experiment: Biodistribution of [18F]-AFP in rat blood at 120 min postinjection in vivo; type: ADME, organism-based; settings: 2 h; outline: as §1
Rattus norvegicus [35] = experiment: Biodistribution of [18F]AFP in rat hypothalamus at 60 min postinjection in vivo; type: ADME, organism-based; settings: 1 h
Rattus norvegicus [36] = experiment: Biodistribution of [18F]AFP in rat striatum at 120 min postinjection in vivo; type: ADME, organism-based; settings: 2 h
Rattus norvegicus [37] = experiment: Biodistribution of [18F]AFP in rat cerebellum at 120 min postinjection in vivo; type: ADME, organism-based; settings: 2 h
Rattus norvegicus [38] = organism: Rattus norvegicus; experiment: Specific binding of [18F]AFA in striatum of rat pretreated with compound 7f; n=3; type: functional
Rattus norvegicus [39] = experiment: Biodistribution of [18F]AFP in rat striatum 60 min postinjection in vivo; type: ADME, organism-based; settings: 1 h
Rattus norvegicus [40] = experiment: Biodistribution of [18F]AFP in rat thalamus at 60 min postinjection in vivo; type: ADME, organism-based; settings: 1 h

## CN(C)Cc1ccccc1Sc1ccc(CCC[18F])cc1N
Rattus norvegicus [1]
  Specific binding: 0.26 %ID/g
Rattus norvegicus [2]
  Biodistribution: 0.15 %ID/g
Rattus norvegicus [3]
  Biodistribution: 0.18 %ID/g
Rattus norvegicus [4]
  Biodistribution: 0.21 %ID/g
Rattus norvegicus [5]
  Biodistribution: 0.12 %ID/g
Rattus norvegicus [6]
  Biodistribution: 0.14 %ID/g
Rattus norvegicus [7]
  Biodistribution: 0.07 %ID/g
Rattus norvegicus [8]
  Biodistribution: 0.21 %ID/g
Rattus norvegicus [9]
  Specific binding: 0.03 %ID/g
Rattus norvegicus [10]
  Biodistribution: 0.36 %ID/g
Rattus norvegicus [11]
  Biodistribution: 0.08 %ID/g
Rattus norvegicus [12]
  Biodistribution: 0.19 %ID/g
Rattus norvegicus [13]
  Biodistribution: 0.03 %ID/g
Rattus norvegicus [14]
  Biodistribution: 0.31 %ID/g
Rattus norvegicus [15]
  Biodistribution: 0.08 %ID/g
Rattus norvegicus [16]
  Biodistribution: 0.05 %ID/g
Rattus norvegicus [17]
  Specific binding: 0.35 %ID/g
Rattus norvegicus [18]
  Biodistribution: 0.08 %ID/g
Rattus norvegicus [19]
  Biodistribution: 0.42 %ID/g
Rattus norvegicus [20]
  Specific binding: 0.05 %ID/g
Rattus norvegicus [21]
  Biodistribution: 0.44 %ID/g
Rattus norvegicus [22]
  Biodistribution: 0.08 %ID/g
Rattus norvegicus [23]
  Biodistribution: 0.13 %ID/g
Rattus norvegicus [24]
  Biodistribution: 0.1 %ID/g
Rattus norvegicus [25]
  Biodistribution: 0.14 %ID/g
Rattus norvegicus [26]
  Biodistribution: 0.1 %ID/g
Rattus norvegicus [27]
  Biodistribution: 0.07 %ID/g
Rattus norvegicus [28]
  Biodistribution: 0.28 %ID/g
Rattus norvegicus [29]
  Biodistribution: 0.41 %ID/g
Rattus norvegicus [30]
  Biodistribution: 0.1 %ID/g
Rattus norvegicus [31]
  Biodistribution: 0.47 %ID/g
Rattus norvegicus [32]
  Biodistribution: 0.1 %ID/g
Rattus norvegicus [33]
  Biodistribution: 0.21 %ID/g
Rattus norvegicus [34]
  Biodistribution: 0.04 %ID/g
Rattus norvegicus [35]
  Biodistribution: 0.13 %ID/g
Rattus norvegicus [36]
  Biodistribution: 0.08 %ID/g
Rattus norvegicus [37]
  Biodistribution: 0.03 %ID/g
Rattus norvegicus [38]
  Specific binding: 0.07 %ID/g
Rattus norvegicus [39]
  Biodistribution: 0.11 %ID/g
Rattus norvegicus [40]
  Biodistribution: 0.16 %ID/g
